This note sets out measurements from ChEMBL document CHEMBL4385618, “Exploring small molecules with pan-genotypic inhibitory activities against hepatitis C virus NS3/4A serine protease” (Bioorg Med Chem Lett, 2019).

Active and inactive are the calls of the source. No cut-off for these calls is given here.

The nature of assay [1]: Binding affinity to recombinant full length His-tagged HCV genotype 1b NS3 (1027 to 1657 residues)/4A (1658 to 1711 residues) protease expressed in Escherichia coli rosetta (DE3) cells assessed as dissociation constant by SPR analysis. On the set-up: species or system Hepatitis C virus subtype 1b.
A short description of assay [2]: Inhibition of recombinant wild type full length His-tagged HCV genotype 1b NS3 (1027 to 1657 residues)/4A (1658 to 1711 residues) protease expressed in Escherichia coli rosetta (DE3) cells using Ac-DE-Dap(QXL520)-EE-Abu-Psi-[COO]AS-C(5-FAMsp)-NH2 as substrate preincubated up to 10 mins followed by substrate addition and measured for 10 mins by fluorescence-based microplate reader analysis. Further details: species or system Hepatitis C virus subtype 1b. The method in brief: (§1)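 IC50 came from the fluorescence-based enzymatic assay by fitting the inhibition curve to the three-parameter Hill equation.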

Assay [3] in a line: (§2) Inhibition of recombinant HCV genotype 3a NS3/4A protease using Ac-DE-Dap(QXL520)-EE-Abu-Psi-[COO]AS-C(5-FAMsp)-NH2 as substrate preincubated up to 10 mins followed by substrate addition and measured for 10 mins by fluorescence-based microplate reader analysis. On the set-up: species or system Hepatitis C virus subtype 3a. The method in brief:
as §1

In assay [4] the test system is Hepatitis C virus subtype 2a. Nature of the assay: Inhibition of recombinant HCV genotype 2a NS3/4A protease using Ac-DE-Dap(QXL520)-EE-Abu-Psi-[COO]AS-C(5-FAMsp)-NH2 as substrate preincubated up to 10 mins followed by substrate addition and measured for 10 mins by fluorescence-based microplate reader analysis. The method in brief:
as §1

In assay [5] the test system is Hepatitis C virus serine protease, NS3/NS4A (Hepatitis C virus), D2K2A8+A3EZI9 [R155K]. Nature of the assay: Inhibition of recombinant full length His-tagged HCV genotype 1b NS3/4A (1027 to 1657 residues) protease R155K (NS3) mutant expressed in Escherichia coli rosetta (DE3) cells using Ac-DE-Dap(QXL520)-EE-Abu-Psi-[COO]AS-C(5-FAMsp)-NH2 as substrate preincubated up to 10 mins followed by substrate addition and measured for 10 mins by fluorescence-based microplate reader analysis. As to conditions: Hepatitis C virus subtype 1b. The procedure, abridged:
(§3)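 IC50 values come from a fluorescence-based enzymatic assay, with dose-response curves fitted to a three-parameter Hill equation. The mutants were genotype 1b NS3/4A.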

Assay [6] relates to Hepatitis C virus genotype 4. Nature of the assay: Inhibition of recombinant HCV genotype 4 NS3/4A protease using Ac-DE-Dap(QXL520)-EE-Abu-Psi-[COO]AS-C(5-FAMsp)-NH2 as substrate preincubated up to 10 mins followed by substrate addition and measured for 10 mins by fluorescence-based microplate reader analysis. The method in brief:
as §1

Assay [7] concerns Hepatitis C virus subtype 1a. Kind of assay: Inhibition of recombinant HCV genotype 1a NS3/4A protease using Ac-DE-Dap(QXL520)-EE-Abu-Psi-[COO]AS-C(5-FAMsp)-NH2 as substrate preincubated up to 10 mins followed by substrate addition and measured for 10 mins by fluorescence-based microplate reader analysis. The method in brief: as §1
Assay [8] has as its system Hepatitis C virus serine protease, NS3/NS4A (Hepatitis C virus), D2K2A8+A3EZI9 [V36M]. Nature of the assay: Inhibition of recombinant full length His-tagged HCV genotype 1b NS3/4A (1027 to 1657 residues) protease V36M (NS3) mutant expressed in Escherichia coli rosetta (DE3) cells using Ac-DE-Dap(QXL520)-EE-Abu-Psi-[COO]AS-C(5-FAMsp)-NH2 as substrate preincubated up to 10 mins followed by substrate addition and measured for 10 mins by fluorescence-based microplate reader analysis. As to conditions: Hepatitis C virus subtype 1b. The method in brief:
as §3

For assay [9], the system named is Hepatitis C virus serine protease, NS3/NS4A (Hepatitis C virus), D2K2A8+A3EZI9 [A156S]. Nature of the assay: Inhibition of recombinant full length His-tagged HCV genotype 1b NS3/4A (1027 to 1657 residues) protease A156S (NS3) mutant expressed in Escherichia coli rosetta (DE3) cells using Ac-DE-Dap(QXL520)-EE-Abu-Psi-[COO]AS-C(5-FAMsp)-NH2 as substrate preincubated up to 10 mins followed by substrate addition and measured for 10 mins by fluorescence-based microplate reader analysis. As to conditions: Hepatitis C virus subtype 1b. The procedure, abridged: as §3

Assay [10] concerns Hepatitis C virus subtype 3a. The description is as §2. The method in brief:
as §1

As to `CSc1cccc2sc(NC(=O)c3ccccc3NS(=O)(=O)c3ccc(C)cc3)nc12`, the Kd in [1] was above 200 µM. In assay [2], the IC50 lay within 10 to 100 µM.

For `Cc1ccc(S(=O)(=O)Nc2ccccc2C(=O)Nc2nc3c(cc4c5c(cccc53)CC4)s2)cc1`, the figures for the IC50 in assay [3] and in assay [2] were 14 to 33 µM and 2 to 5 µM, respectively. Further, the inhibition entry in assay [4], in assay [6] and in assay [7] was “Active” throughout. The inhibition result in assay [5] is “inactive”.

`Cc1ccc(S(=O)(=O)Nc2ccccc2C(=O)Nc2nc3c(Br)cccc3s2)cc1`: the Kd in [1] is above 200 µM. Moreover, the IC50 in assay [2] fell in the range of 10 to 100 µM.

For the compound `CSc1cccc(NC(=O)Cc2csc(NS(=O)(=O)c3ccccc3)n2)c1`, the half-inhibitory concentration (IC50) in assay [2] lay within 5 to 10 µM.

For the compound `Cc1ccc(S(=O)(=O)Nc2ccccc2C(=O)Nc2nc3c(C)cc(C)cc3s2)cc1`, the IC50 in [2] was in the range of 2 to 5 µM.

With `Cc1c(Cl)cccc1NC(=O)Cc1csc(NS(=O)(=O)c2ccccc2)n1`, the IC50 in assay [2] was in the range of 5 to 10 µM.

Regarding `Cc1ccc(S(=O)(=O)Nc2ccccc2C(=O)Nc2nc3c(ccc4ccccc43)s2)cc1`, in [2], the IC50 is 5 to 10 µM.

Take `Cc1ccc(S(=O)(=O)Nc2ccccc2C(=O)Nc2nc3c(C)ccc(Cl)c3s2)cc1`: the IC50 was 14 to 33 µM in assay [3] and 5 to 10 µM in assay [2]. The inhibition result in assay [4], in assay [6] and in assay [7] was “Active” throughout. Moreover, the inhibition result in [5] was “inactive”.

Consider `Cc1ccc(S(=O)(=O)Nc2ccccc2C(=O)Nc2nc3ccc4sc(C)nc4c3s2)cc1`, for which, in assay [2], the IC50 lay in the range of 2 to 5 µM.

In the case of `Cc1ccc(S(=O)(=O)Nc2ccccc2C(=O)Nc2nc(-c3cc(Cl)ccc3Cl)cs2)cc1`, the IC50 was 14 to 33 µM in [3] and below 2 µM in assay [2]. Moreover, the inhibition entry in [4], in assay [6] and in [7] was “Active” throughout. Further, the inhibition entry in assay [5] was “inactive”.

Consider `Cc1ccc(S(=O)(=O)Nc2ccccc2C(=O)Nc2nc3c(Cl)ccc(Cl)c3s2)cc1`, for which the results for the IC50 in assay [3] and in assay [2] were 14 to 33 µM and 1.6 µM, respectively. In addition, the inhibition entry in assay [8], in [9], in assay [4], in [5], in assay [6] and in assay [7] was “Active” throughout.

Take `Cc1ccc(S(=O)(=O)Nc2ccccc2C(=O)Nc2nc3ccc4ccccc4c3s2)cc1`: in assay [2], the IC50 was 2 to 5 µM.

On to `Cc1cc(NC(=O)Cc2csc(NS(=O)(=O)c3ccccc3)n2)ccc1Br`, for which, in assay [10], the inhibition entry is “inactive”.
